From the array DNA melting data of Ke et al. (doi:10.1101/2024.01.08.574731)

Tests used:
[1] = folding enthalpy; higher = less favourable; fluorescence melt of hairpins on a sequencing array, two-state fit; settings: sodium 0.088 M
In short: (§1)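 Bootstrapped two-state fits yielded melting temperature and folding enthalpy for library hairpins. Cy3 fluorescence, with annealed Cy3 and quencher oligos, was imaged on a sequenced MiSeq flow cell in 50 mM Na-HEPES pH 8.0, 25 mM NaCl in 2.5 °C steps up to 60 °C, and normalised to pre-quench Cy3 and to control constructs. Four replicates were combined by inverse variance, and fitted temperatures were raised by 9.35 °C to match UV melts.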

[2] = melting temperature; fluorescence melt of hairpins on a sequencing array, two-state fit, raised by 9.35 °C to match UV melts; settings: sodium 0.088 M
In short: as §1

Sequence | folding enthalpy [1] | Tm [2]
GATCCAGCGGTGGATC ((((((....)))))) | -44.3 kcal/mol | 50.8 °C
GATCCAGCGTGGATC ((((((...)))))) | -27.4 kcal/mol | 50.5 °C
GATCCAGCGTTGGATC ((((((....)))))) | -44.2 kcal/mol | 49.6 °C
GATCCAGCTCTGGATC ((((((....)))))) | -41.1 kcal/mol | 54 °C
GATCCAGGACTGGATC ((((((....)))))) | -41.1 kcal/mol | 56.2 °C
GATCCAGGGTTGGATC ((((((....)))))) | -34.2 kcal/mol | 50.8 °C
GATCCAGGTATGGATC ((((((....)))))) | -35.1 kcal/mol | 58 °C
GATCCAGGTCTGGATC ((((((....)))))) | -37.4 kcal/mol | 55 °C
GATCCAGTATGGATC ((((((...)))))) | -39.8 kcal/mol | 60.1 °C
GATCCAGTCCTGGATC ((((((....)))))) | -44.6 kcal/mol | 56.5 °C
GATCCAGTTCTGGATC ((((((....)))))) | -39.6 kcal/mol | 55.5 °C
GATCCATAGATGGATC ((((((....)))))) | -33.5 kcal/mol | 51.2 °C
GATCCATCCTTGGATC ((((((....)))))) | -44.2 kcal/mol | 53.6 °C
GATCCATCGGTGGATC ((((((....)))))) | -39.5 kcal/mol | 50.6 °C
GATCCATCGTGGATC ((((((...)))))) | -36.9 kcal/mol | 50.8 °C
GATCCATCGTTGGATC ((((((....)))))) | -43.1 kcal/mol | 51.7 °C
GATCCATGGTGGATC ((((((...)))))) | -36 kcal/mol | 50.6 °C
GATCCATTAATGGATC ((((((....)))))) | -38.7 kcal/mol | 54.8 °C
GATCCATTACTGGATC ((((((....)))))) | -29.9 kcal/mol | 51.1 °C
GATCCATTAGTGGATC ((((((....)))))) | -36.8 kcal/mol | 53 °C
GATCCATTGATGGATC ((((((....)))))) | -40.5 kcal/mol | 53.5 °C
GATCCATTTGTGGATC ((((((....)))))) | -44.5 kcal/mol | 54.7 °C
GATCCCAATAGGGATC ((((((....)))))) | -36.5 kcal/mol | 64.8 °C
GATCCCAATCGGGATC ((((((....)))))) | -40.2 kcal/mol | 61.6 °C

Sequence | folding enthalpy [1] | Tm [2]
GATCCCAATTGGGATC ((((((....)))))) | -38.2 kcal/mol | 61.5 °C
GATCCCACTCGGGATC ((((((....)))))) | -38.1 kcal/mol | 61.8 °C
GATCCCAGACGGGATC ((((((....)))))) | -37.1 kcal/mol | 58.6 °C
GATCCCAGAGGGGATC ((((((....)))))) | -32.2 kcal/mol | 60.9 °C
GATCCCAGCAGGGATC ((((((....)))))) | -34.6 kcal/mol | 66.3 °C
GATCCCAGCTGGGATC ((((((....)))))) | -46.9 kcal/mol | 62.3 °C
GATCCCAGGAGGGATC ((((((....)))))) | -32.2 kcal/mol | 59.9 °C
GATCCCAGGCGGGATC ((((((....)))))) | -34 kcal/mol | 61.1 °C
GATCCCAGGTGGGATC ((((((....)))))) | -37 kcal/mol | 60.1 °C
GATCCCATCGGGGATC ((((((....)))))) | -31.1 kcal/mol | 59.9 °C
GATCCCCAATGGGATC ((((((....)))))) | -34.5 kcal/mol | 59.7 °C
GATCCCCACAGGGATC ((((((....)))))) | -23 kcal/mol | 66.4 °C
GATCCCCAGAGGGATC ((((((....)))))) | -31.7 kcal/mol | 59.8 °C
GATCCCCAGCGGGATC ((((((....)))))) | -30.7 kcal/mol | 59.8 °C
GATCCCCATTGGGATC ((((((....)))))) | -37.6 kcal/mol | 59.6 °C
GATCCCCCTTGGGATC ((((((....)))))) | -39.8 kcal/mol | 57.7 °C
GATCCCCGATGGGATC ((((((....)))))) | -34.5 kcal/mol | 60.9 °C
GATCCCGAAAGGGTTATC ((((((....)))..))) | -8.18 kcal/mol | 27.5 °C
GATCCCGACGGGATC ((((((...)))))) | -28.4 kcal/mol | 68 °C
GATCCCGCCGGGATC ((((((...)))))) | -39.7 kcal/mol | 67.6 °C
GATCCCGCTCGGGATC ((((((....)))))) | -34 kcal/mol | 65.8 °C
GATCCCGGAAACAGGATC (((((.(....).))))) | -28.8 kcal/mol | 38.8 °C
GATCCCGGATGGGATC ((((((....)))))) | -28 kcal/mol | 67.8 °C
GATCCCGGGGGGGATC ((((((....)))))) | -33.7 kcal/mol | 62 °C

Sequence | folding enthalpy [1] | Tm [2]
GATCCCGTCCGGGATC ((((((....)))))) | -42 kcal/mol | 67.9 °C
GATCCCGTCTGGGATC ((((((....)))))) | -39.2 kcal/mol | 65.5 °C
GATCCCGTGGGGGATC ((((((....)))))) | -31.9 kcal/mol | 60 °C
GATCCCTAAGGGGATC ((((((....)))))) | -35.2 kcal/mol | 61.1 °C
GATCCCTAATGGGATC ((((((....)))))) | -38.3 kcal/mol | 57.6 °C
GATCCCTACAGGGATC ((((((....)))))) | -36.2 kcal/mol | 65.6 °C
GATCCCTATAGGGATC ((((((....)))))) | -45.4 kcal/mol | 65.6 °C
GATCCCTCAAGGGATC ((((((....)))))) | -40 kcal/mol | 60.9 °C
GATCCCTCTCGGGATC ((((((....)))))) | -34.3 kcal/mol | 63.5 °C
GATCCCTGAAGGGATC ((((((....)))))) | -32.8 kcal/mol | 64.1 °C
GATCCCTGACGGGATC ((((((....)))))) | -38.6 kcal/mol | 58.1 °C
GATCCCTGAGGGATC ((((((...)))))) | -34.7 kcal/mol | 59.6 °C
GATCCCTGCTGGGATC ((((((....)))))) | -39.5 kcal/mol | 60.2 °C
GATCCCTTAAGGGATC ((((((....)))))) | -39.4 kcal/mol | 65.6 °C
GATCCCTTTGGGATC ((((((...)))))) | -40.6 kcal/mol | 63.5 °C
GATCCGAAACCGGATC ((((((....)))))) | -38 kcal/mol | 53.4 °C
GATCCGAAAGCGGATC ((((((....)))))) | -34 kcal/mol | 53.1 °C
GATCCGAACCCGGATC ((((((....)))))) | -38.9 kcal/mol | 54.8 °C
GATCCGAAGGCGGATC ((((((....)))))) | -28.4 kcal/mol | 52.3 °C
GATCCGAATACGGATC ((((((....)))))) | -38.6 kcal/mol | 57.5 °C
GATCCGACTACGGATC ((((((....)))))) | -35.6 kcal/mol | 57.1 °C
GATCCGACTCGGATC ((((((...)))))) | -38.9 kcal/mol | 55.7 °C
GATCCGAGGACGGATC ((((((....)))))) | -33.9 kcal/mol | 56.5 °C
GATCCGAGGGCGGATC ((((((....)))))) | -31.5 kcal/mol | 55.3 °C

Sequence | folding enthalpy [1] | Tm [2]
GATCCGATGCCGGATC ((((((....)))))) | -40.1 kcal/mol | 56.1 °C
GATCCGCAACCGGATC ((((((....)))))) | -39.3 kcal/mol | 55.1 °C
GATCCGCACGCGGATC ((((((....)))))) | -39.1 kcal/mol | 67.6 °C
GATCCGCAGACGGATC ((((((....)))))) | -36.3 kcal/mol | 60.8 °C
GATCCGCAGCGGATC ((((((...)))))) | -54.5 kcal/mol | 54.8 °C
GATCCGCATACGGATC ((((((....)))))) | -37.9 kcal/mol | 61.5 °C
GATCCGCATGCGGATC ((((((....)))))) | -30.3 kcal/mol | 69 °C
GATCCGCATTCGGATC ((((((....)))))) | -36.1 kcal/mol | 59.8 °C
GATCCGCCACGGATC ((((((...)))))) | -37 kcal/mol | 57.2 °C
GATCCGCCTCCGGATC ((((((....)))))) | -34.5 kcal/mol | 56.1 °C
GATCCGCCTCGGATC ((((((...)))))) | -30 kcal/mol | 56.7 °C
GATCCGCCTGCGGATC ((((((....)))))) | -40.3 kcal/mol | 69.2 °C
GATCCGCGCTCGGATC ((((((....)))))) | -37.3 kcal/mol | 57.4 °C
GATCCGCGGCGGATC ((((((...)))))) | -50.8 kcal/mol | 57.7 °C
GATCCGCGTACGGATC ((((((....)))))) | -35.3 kcal/mol | 60.4 °C
GATCCGCTACCGGATC ((((((....)))))) | -48 kcal/mol | 56.8 °C
GATCCGCTCCCGGATC ((((((....)))))) | -35.8 kcal/mol | 56.9 °C
GATCCGGAGTCGGATC ((((((....)))))) | -36.4 kcal/mol | 55.7 °C
GATCCGGATCCGGATC ((((((....)))))) | -51.4 kcal/mol | 61.3 °C
GATCCGGCAGCGGATC ((((((....)))))) | -37.8 kcal/mol | 59.4 °C
GATCCGGCATCGGATC ((((((....)))))) | -45.5 kcal/mol | 64.8 °C
GATCCGGCCACGGATC ((((((....)))))) | -41.6 kcal/mol | 67.5 °C
GATCCGGCCCGGATC ((((((...)))))) | -30.7 kcal/mol | 58.9 °C
GATCCGGCGCGGATC ((((((...)))))) | -37.1 kcal/mol | 59.3 °C
